Test results published in ChEMBL document CHEMBL3046951, “Volatile constituents from the leaves of Callicarpa japonica Thunb. and their antibacterial activities” (2004).

What was measured:
Format in all cases: functional
[1] = test system: Listeria monocytogenes; assay: Antimicrobial activity against Listeria monocytogenes ATCC 19111 assessed as growth inhibition rate at 13.56 mg/l after 72 hr by spectrophotometry; details: ATCC 19111, 72 h, read-out: GI
Method in brief: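 L. monocytogenes was grown at 30 °C in tryptic soy broth, subcultured for 18 h, and exposed to pure volatile compounds (>95% purity). Growth was followed by Bioscreen C optical density every 24 h for 72 h against a 10% Tween 80 control.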

[2] = test system: Vibrio parahaemolyticus; assay: Antimicrobial activity against Vibrio parahaemolyticus ATCC 33844 assessed as growth inhibition rate at 13.56 mg/l after 72 hr by spectrophotometry; details: ATCC 33844, 72 h, read-out: GI
[3] = test system: Salmonella typhimurium; assay: Antimicrobial activity against Salmonella enterica subsp. enterica serovar Typhimurium ATCC 14028 assessed as growth inhibition rate at 13.56 mg/l after 72 hr by spectrophotometry; details: ATCC 14028, 72 h, read-out: GI
Method in brief: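 Salmonella Typhimurium ATCC 14028 grown in nutrient broth at 30 °C, precultured 24 h, then subcultured 1:100 for 18 h before testing. Single volatile compounds (>95% pure) were added. OD was read every 24 h over 72 h in a Bioscreen C, with 10% Tween 80 as the comparison control.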

[4] = test system: Escherichia coli; assay: Antimicrobial activity against Escherichia coli O157:H7 ATCC 43894 assessed as growth inhibition rate at 13.56 mg/l after 72 hr by spectrophotometry; details: O157:H7 ATCC 43894, 72 h, read-out: GI
[5] = test system: Staphylococcus aureus; assay: Antimicrobial activity against Staphylococcus aureus ATCC 25923 assessed as growth inhibition rate at 13.56 mg/l after 72 hr by spectrophotometry; details: ATCC 25923, 72 h, read-out: GI
[6] = test system: Bacillus cereus; assay: Antimicrobial activity against Bacillus cereus ATCC 11778 assessed as growth inhibition rate at 13.56 mg/l after 72 hr by spectrophotometry; details: ATCC 11778, 72 h, read-out: GI
Method in brief: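 Pure volatile compounds (purity >95%; one at 90%) were tested against B. cereus ATCC 11778. The strain was grown at 30 °C in nutrient broth for 24 h, then subcultured for 18 h. Optical density was read in a Bioscreen C every 24 h for 72 h, with 10% Tween 80 as the control.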

## CCC/C=C/CO
[1]
  inhibition of growth at 13.56 µg/mL: 19.2%
[2]
  inhibition of growth at 13.56 µg/mL: 38.6%
[3]
  inhibition of growth at 13.56 µg/mL: 29.1%
[4]
  inhibition of growth at 13.56 µg/mL: 31.8%
[5]
  inhibition of growth at 13.56 µg/mL: 29.5%
[6]
  inhibition of growth at 13.56 µg/mL: 52.5%
